Laboratory results taken from ChEMBL document CHEMBL4138240, “Structure-guided design, synthesis and evaluation of oxazolidinone-based inhibitors of norovirus 3CL protease” (Eur J Med Chem, 2018).
pEC50, pIC50: −log10 of the molar value.

Legend:
[1] = Inhibition of Norovirus 3CL protease using Edans-DFHLQ/GP-Dabcyl as substrate preincubated for 30 mins followed by substrate addition measured for 1 hr by FRET assay
Summary of the method: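 Protease preincubated at 37 °C for 30 min with serially diluted compound (up to 100 μM) or DMSO in assay buffer: 20 mM HEPES pH 8, 200 mM NaCl, 0.4 mM EDTA, 60% glycerol, 6 mM DTT. Substrate was then added. Fluorescence (ex 360/em 460 nm) was read for 1 h, with no-protease background subtracted. IC50 came from variable-slope dose-response fits.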

Norovirus = test: Antiviral activity against Norovirus replicon infected in human HG23 cells assessed as inhibition of viral RNA replication after 48 hrs by qRT-PCR method; assay type: functional, organism-based
Summary of the method: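 HG23 cells carrying the NV replicon, confluent or semi-confluent, were given medium with compound (up to 100 μM) or DMSO (<0.1%) for 48 h. Total RNA was then extracted and viral genome quantified by real-time qRT-PCR. EC50 was derived from curve fitting.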

[2] = Cytotoxicity against human HG23 cells after 72 hrs by crystal violet staining-based assay; assay type: cell-based

Structure (SMILES) | pIC50 [1] | pEC50 (Norovirus; Norovirus, HG23, 48 h) | CC50 at 72 h [2] [µM] | pEC50 (Norovirus)
CC(C)C[C@@H](C(=O)N[C@@H](C[C@@H]1CCNC1=O)C(O)S(=O)(=O)O)N1CC(COc2cccc(Cl)c2)OC1=O (mixture of isomers) | 5.07 | 5.12 | > 100 | 
O=C1NCC[C@H]1C[C@H](NC(=O)[C@H](CC1CCCCC1)N1CC(Cc2cccc(Cl)c2)OC1=O)C(O)S(=O)(=O)O (mixture of isomers) | 4.82 | 5.09 | 46.1 | 
O=C[C@H](C[C@@H]1CCNC1=O)NC(=O)[C@H](CC1CCCCC1)N1CC(Cc2cccc(Cl)c2)OC1=O (mixture of isomers) | 4.87 | 5.17 | 55.2 | 
CC(C)C[C@@H](C(=O)N[C@H](C=O)C[C@@H]1CCNC1=O)N1CC(COCc2cccc(Cl)c2)OC1=O (mixture of isomers) | 5.09 | 4.83 | > 100 | 
CC(C)C[C@@H](C(=O)N[C@H](C=O)C[C@@H]1CCNC1=O)N1CC(COc2cccc(Cl)c2)OC1=O (mixture of isomers) | 5.42 | 5.09 | > 100 | 
CC(C)C[C@@H](C(=O)N[C@@H](C[C@@H]1CCNC1=O)C(O)S(=O)(=O)O)N1CC(COCc2cccc(Cl)c2)OC1=O (mixture of isomers) | 4.97 | 4.76 | > 100 | 
CC(C)C[C@@H](C(=O)N[C@H](C=O)C[C@@H]1CCNC1=O)N1CC(Cc2cccc(Cl)c2)OC1=O (stereo in doubt; 8A) | 5.14 | 4.94 |  | 
CC(C)C[C@@H](C(=O)N[C@H](C=O)C[C@@H]1CCNC1=O)N1CC(Cc2cccc(Cl)c2)OC1=O (stereo in doubt; 8B) | 4.82 |  | > 100 | 4.82
CC(C)C[C@@H](C(=O)N[C@@H](C[C@@H]1CCNC1=O)C(O)S(=O)(=O)O)N1CC(Cc2cccc(Cl)c2)OC1=O (stereo in doubt; 12A) | 5.09 | 4.91 |  | 
CC(C)C[C@@H](C(=O)N[C@@H](C[C@@H]1CCNC1=O)C(O)S(=O)(=O)O)N1CC(Cc2cccc(Cl)c2)OC1=O (stereo in doubt; 12B) | 4.88 |  | > 100 | 4.76
